pKd: −log10 of the molar value. Activity calls are given as the source filed them. The calls are words filed in the database; no cut-off is given here.
Columns and labels:
[1] = Binding affinity to low-affinity binding site of rat alpha-1-acid glycoprotein at 20 degC by surface plasmon resonance assay; type: ADME
In short: (§1)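 Cross-serial dilutions, top 250 μM. Reference-subtracted, solvent-corrected, double-referenced responses at the end of association plotted against concentration and fitted to single- or two-site equilibrium models.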

[2] = Binding affinity to high-affinity binding site of rat alpha-1-acid glycoprotein at 20 degC by surface plasmon resonance assay; type: ADME; in short: as §1
[3] = target: T1, Albumin (Rattus norvegicus, UniProt P02770); test: Binding affinity to rat serum albumin at 500 uM at 20 degC by surface plasmon resonance assay; type: ADME; details: isolated protein
[4] = Binding affinity to low-affinity site of human alpha-1-acid glycoprotein at 20 degC by surface plasmon resonance assay; type: ADME; in short: as §1
[5] = target: T1, Albumin; test: Binding affinity to rat serum albumin at 500 uM at 37 degC by surface plasmon resonance assay; type: ADME; details: isolated protein
[6] = Binding affinity to human alpha-1-acid glycoprotein at 25 degC; type: ADME
[7] = target: T2, Albumin (Homo sapiens, UniProt P02768); test: Binding affinity to human serum albumin at 500 uM at 37 degC by surface plasmon resonance assay; type: ADME; details: isolated protein
[8] = target: T2, Albumin; test: Binding affinity to human serum albumin at 500 uM at 20 degC by surface plasmon resonance assay; type: ADME; details: isolated protein
[9] = Binding affinity to human alpha-1-acid glycoprotein at 20 degC by isothermal titration calorimetry analysis; type: ADME
In short: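 ITC at 20 °C. Human (300 μM) or rat (100 μM) AAG dialysed overnight at 4 °C into 50 mM HEPES pH 7.2, 150 mM NaCl, 0.005% Tween-20, 5% DMSO. Heats corrected with buffer controls and fitted to a one-site model.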

[10] = Binding affinity to high-affinity site of human alpha-1-acid glycoprotein at 20 degC by surface plasmon resonance assay; type: ADME; in short: as §1
[11] = Binding affinity to […] uM of human alpha-1-acid glycoprotein in at 25 uM after 6 hrs by equilibrium dialysis method; type: ADME; details: isolated protein
[12] = Binding affinity to 10 uM of human alpha-1-acid glycoprotein in at 75 uM after 6 hrs by equilibrium dialysis method; type: ADME; details: isolated protein
In short: (§2)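 [14C]-labelled plus unlabelled drug added to human AAG at 0.5, 1 or 5 mg/mL to give 5, 25 or 75 μM drug. Dialysed against 0.133 M isotonic phosphate buffer, 6 h, 37 °C, 5% CO2. Scintillation counting of both sides gives % free (buffer/protein side ×100) and % bound. High-affinity KD from a two-site fit of bound vs free, Bmax1 fixed at the AAG concentration.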

[13] = Binding affinity to 100 uM of human alpha-1-acid glycoprotein in at 5 uM after 6 hrs by equilibrium dialysis method; type: ADME; details: isolated protein; in short: as §2
[14] = Binding affinity to 100 uM of human alpha-1-acid glycoprotein in at 25 uM after 6 hrs by equilibrium dialysis method; type: ADME; details: isolated protein; in short: as §2
[15] = Binding affinity to rat alpha-1-acid glycoprotein at 250 uM at 37 degC by surface plasmon resonance assay; type: ADME; in short: as §1
[16] = target: T1, Albumin; test: Binding affinity to high-affinity binding site of rat serum albumin at 20 degC by surface plasmon resonance assay
[17] = Binding affinity to […] uM of human alpha-1-acid glycoprotein in at 5 uM after 6 hrs by equilibrium dialysis method; type: ADME; details: isolated protein
[18] = Binding affinity to 10 uM of human alpha-1-acid glycoprotein in at 5 uM after 6 hrs by equilibrium dialysis method; type: ADME; details: isolated protein; in short: as §2
[19] = Binding affinity to 100 uM of human alpha-1-acid glycoprotein in at 75 uM after 6 hrs by equilibrium dialysis method; type: ADME; details: isolated protein; in short: as §2
[20] = target: T1, Albumin; test: Binding affinity to low-affinity binding site of rat serum albumin at 20 degC by surface plasmon resonance assay
[21] = Binding affinity to […] uM of human alpha-1-acid glycoprotein in at 75 uM after 6 hrs by equilibrium dialysis method; type: ADME; details: isolated protein
[22] = target: Sonic hedgehog protein (Homo sapiens) (UniProt Q15465); test: Inhibition of human SHH pathway in mouse S12 cells assessed as GLI-mediated transcriptional activity after 48 hrs by luciferase reporter gene assay in presence of 1 mg/mL human alpha-1-acid glycoprotein; type: cell-based
In short: (§3)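 Mouse C3H10T1/2-derived S12 cells carrying a stably integrated GLI-luciferase reporter. Grown in high-glucose DMEM with 10% FBS, replated, then switched to 0.5% FBS to induce cilia. Shh, human AAG (0, 0.5, 1 or 5 mg/mL) and compound added. Luciferase (Dual-Glo) read after 48 h. Mean of four experiments ±SD.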

[23] = Binding affinity to 10 uM of human alpha-1-acid glycoprotein in at 25 uM after 6 hrs by equilibrium dialysis method; type: ADME; details: isolated protein; in short: as §2
[24] = Binding affinity to human alpha-1-acid glycoprotein at 37 degC by surface plasmon resonance assay; type: ADME; in short: as §1
[25] = Binding affinity human alpha-1-acid glycoprotein in after 6 hrs by equilibrium dialysis method; type: ADME; in short: as §2
[26] = target: Sonic hedgehog protein (Homo sapiens) (UniProt Q15465); test: Inhibition of human SHH pathway in mouse S12 cells assessed as GLI-mediated transcriptional activity at 3 uM after 48 hrs by luciferase reporter gene assay in presence of 5 mg/mL human alpha-1-acid glycoprotein; type: cell-based; in short: as §3
[27] = target: T1, Albumin; test: Binding affinity to rat serum albumin at 37 degC by surface plasmon resonance assay
[28] = Binding affinity to human alpha-1-acid glycoprotein at 500 uM at 37 degC by surface plasmon resonance assay; type: ADME
In short: (§4)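 Compounds were diluted from 10 mM DMSO stocks into 50 mM Hepes pH 7.2, 150 mM NaCl, 0.005% Tween-20, 5% DMSO, in cross-serial dilutions. Responses at the end of association were double-referenced, solvent-corrected and fit to single- or two-site equilibrium models for KD.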

[29] = Binding affinity to rat alpha-1-acid glycoprotein at 500 uM at 37 degC by surface plasmon resonance assay; type: ADME; in short: as §4
[30] = Binding affinity to rat alpha-1-acid glycoprotein at 500 uM at 20 degC by surface plasmon resonance assay; type: ADME; in short: as §4
[31] = Binding affinity to human alpha-1-acid glycoprotein at 500 uM at 20 degC by surface plasmon resonance assay; type: ADME; in short: as §4

T1 sequence (P02770 whole entry): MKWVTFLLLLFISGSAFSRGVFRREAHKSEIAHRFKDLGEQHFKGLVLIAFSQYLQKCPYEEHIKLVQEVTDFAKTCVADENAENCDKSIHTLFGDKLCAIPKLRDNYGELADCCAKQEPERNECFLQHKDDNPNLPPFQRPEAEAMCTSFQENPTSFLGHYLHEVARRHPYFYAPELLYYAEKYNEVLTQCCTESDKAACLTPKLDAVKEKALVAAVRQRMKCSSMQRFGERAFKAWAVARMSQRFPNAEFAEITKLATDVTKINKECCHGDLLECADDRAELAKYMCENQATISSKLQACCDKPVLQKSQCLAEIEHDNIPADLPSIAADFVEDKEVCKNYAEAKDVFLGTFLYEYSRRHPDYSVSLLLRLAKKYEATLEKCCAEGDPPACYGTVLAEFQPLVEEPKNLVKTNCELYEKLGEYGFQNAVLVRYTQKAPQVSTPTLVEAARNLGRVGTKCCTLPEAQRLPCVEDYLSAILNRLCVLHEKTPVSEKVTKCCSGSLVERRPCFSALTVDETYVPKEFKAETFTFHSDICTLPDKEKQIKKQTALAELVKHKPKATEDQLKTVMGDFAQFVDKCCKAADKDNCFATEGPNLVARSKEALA
Chain of Sonic hedgehog protein (Homo sapiens) (Q15465 24-197 limits assumed): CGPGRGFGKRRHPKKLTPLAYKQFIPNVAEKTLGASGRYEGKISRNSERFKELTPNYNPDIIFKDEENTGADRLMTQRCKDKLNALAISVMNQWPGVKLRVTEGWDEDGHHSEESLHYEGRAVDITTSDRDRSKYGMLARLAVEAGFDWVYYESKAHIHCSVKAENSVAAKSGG
T2 sequence (P02768 whole entry): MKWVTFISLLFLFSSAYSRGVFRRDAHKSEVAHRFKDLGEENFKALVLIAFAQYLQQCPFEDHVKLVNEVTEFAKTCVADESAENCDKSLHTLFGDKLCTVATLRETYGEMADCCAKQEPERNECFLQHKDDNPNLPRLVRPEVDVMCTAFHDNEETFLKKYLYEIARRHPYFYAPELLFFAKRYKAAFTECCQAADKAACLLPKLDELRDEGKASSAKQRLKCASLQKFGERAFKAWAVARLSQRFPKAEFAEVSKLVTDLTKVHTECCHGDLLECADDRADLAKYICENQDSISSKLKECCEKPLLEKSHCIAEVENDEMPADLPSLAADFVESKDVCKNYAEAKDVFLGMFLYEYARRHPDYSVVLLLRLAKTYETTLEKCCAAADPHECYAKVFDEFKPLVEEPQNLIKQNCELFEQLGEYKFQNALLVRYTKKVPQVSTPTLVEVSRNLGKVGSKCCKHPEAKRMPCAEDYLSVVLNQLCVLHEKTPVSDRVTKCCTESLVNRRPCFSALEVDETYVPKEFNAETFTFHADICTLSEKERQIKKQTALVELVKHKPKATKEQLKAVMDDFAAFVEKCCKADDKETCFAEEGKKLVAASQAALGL

SMILES: C=CC1=C(C)/C(=C/C2=NC(=C\c3[nH]c(/C=C4\NC(=O)C(C)=C4C=C)c(C)c3CCC(=O)O)/C(CCC(=O)O)=C2C)NC1=O [BILIVERDIN]
- pKd [1]: 2.77
- pKd [2]: 4.15
- Activity [3]: Not Active
- pKd [4]: 3.66
- Activity [5]: Not Active
- pKd [6]: 5.08
- Activity [7]: Not Active
- Activity [8]: Not Active
- pKd [9]: 5.15
- pKd [10]: 4.82

SMILES: CS(=O)(=O)c1ccc(C(=O)Nc2ccc(Cl)c(-c3ccccn3)c2)c(Cl)c1 [VISMODEGIB]
- Activity [11]: 88.9%
- Activity [12]: 41.1%
- Activity [13]: 98.8%
- Activity [14]: 98.7%
- Activity [15]: Not Active
- pKd [16]: 3.77
- Activity [17]: 98.3%
- Activity [18]: 96.5%
- pKd [4]: 3.86
- Activity [19]: 98.3%
- pKd [20]: 5.24
- Activity [21]: 60%
- pKd [9]: 5.96
- pKd [10]: 5.43
- inhibition [22]: Active
- Activity [23]: 70.4%
- pKd [24]: 4.89
- pKd [25]: 5.82
- inhibition [26]: inactive
- pKd [27]: 3.85

SMILES: CC(=O)CC(c1ccccc1)c1c(O)c2ccccc2oc1=O (centres undefined) [WARFARIN]
- Activity [28]: Not Active
- Activity [29]: Not Active
- Activity [30]: Not Active
- Activity [31]: Not Active
